These results are taken from ChEMBL document CHEMBL4400539, “Discovery of a Novel Chemotype of Histone Lysine Methyltransferase EHMT1/2 (GLP/G9a) Inhibitors: Rational Design, Synthesis, Biological Evaluation, and Co-crystal Structure” (J Med Chem, 2019).

One data set relates to MDA-MB-231. In words: Cytotoxicity against human MDA-MB-231 cells assessed as reduction in cell viability up to 5 uM after 72 hrs by MTT assay. In kind it is cell-based. As to conditions: mda-mb-231, 72 h. Put shortly:
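MCF-7, MDA-MB-231 and U-343 cells exposed 24, 48 and 72 h to 0.05, 0.5, 5 and 50 μM compound; viability by MTT reduction to formazan versus vehicle; mean ± SD of at least three independent experiments.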
(In general: Tetrazolium assays rely on reduction of a dye to a coloured formazan, in cell work by metabolically active cells.)

In data set [1] the target is T1, Histone-lysine N-methyltransferase EHMT2 (Homo sapiens) (UniProt Q96KQ7).
T1 sequence (whole entry): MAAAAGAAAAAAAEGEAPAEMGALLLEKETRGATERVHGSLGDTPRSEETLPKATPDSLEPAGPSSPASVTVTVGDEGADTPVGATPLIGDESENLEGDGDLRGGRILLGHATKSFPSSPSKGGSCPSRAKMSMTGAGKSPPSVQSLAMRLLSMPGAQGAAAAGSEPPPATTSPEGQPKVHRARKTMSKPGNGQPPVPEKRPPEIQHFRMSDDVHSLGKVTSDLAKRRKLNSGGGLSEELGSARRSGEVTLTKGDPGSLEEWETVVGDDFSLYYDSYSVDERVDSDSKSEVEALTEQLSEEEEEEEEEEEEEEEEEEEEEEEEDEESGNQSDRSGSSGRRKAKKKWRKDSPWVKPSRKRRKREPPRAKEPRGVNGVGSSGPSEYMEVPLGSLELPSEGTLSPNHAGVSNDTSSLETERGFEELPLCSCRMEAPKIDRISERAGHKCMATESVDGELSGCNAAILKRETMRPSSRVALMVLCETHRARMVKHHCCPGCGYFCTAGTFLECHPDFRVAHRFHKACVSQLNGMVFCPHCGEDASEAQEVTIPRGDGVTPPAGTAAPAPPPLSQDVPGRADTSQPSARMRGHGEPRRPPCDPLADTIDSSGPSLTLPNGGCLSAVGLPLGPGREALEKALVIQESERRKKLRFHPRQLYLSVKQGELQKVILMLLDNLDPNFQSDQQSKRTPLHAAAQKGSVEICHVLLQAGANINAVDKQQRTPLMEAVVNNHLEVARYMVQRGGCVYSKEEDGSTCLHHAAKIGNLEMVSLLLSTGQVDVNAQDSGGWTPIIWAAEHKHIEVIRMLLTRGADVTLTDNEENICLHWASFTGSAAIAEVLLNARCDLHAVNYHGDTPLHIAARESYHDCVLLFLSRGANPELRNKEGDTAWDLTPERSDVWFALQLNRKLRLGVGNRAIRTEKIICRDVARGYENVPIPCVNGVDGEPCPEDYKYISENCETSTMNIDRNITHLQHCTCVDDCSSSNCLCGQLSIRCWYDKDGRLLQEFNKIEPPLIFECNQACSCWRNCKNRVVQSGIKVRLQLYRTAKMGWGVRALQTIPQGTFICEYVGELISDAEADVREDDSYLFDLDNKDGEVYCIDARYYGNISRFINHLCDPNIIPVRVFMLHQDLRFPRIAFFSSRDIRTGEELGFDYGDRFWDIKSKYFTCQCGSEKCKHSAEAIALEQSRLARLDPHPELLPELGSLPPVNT

A short description of data set [2]: Chemical stability of the compound in PBS buffer after 72 hrs by HPLC analysis. In kind it is physicochemical. A digest of the protocol: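 Stability checked by HPLC after exposure to PBS over 72 h.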
Data set [3] has as its target T2, Histone-lysine N-methyltransferase EHMT2 (Homo sapiens, UniProt Q96KQ7).
T2 sequence (Q96KQ7 whole entry): T1 sequence (whole entry)
The data set is described as follows: Competitive inhibition of recombinant human G9a using biotinylated-Histone H3 peptide (1 to 21 residues) as substrate at varying concentration after 30 mins in presence SAM by Lineweaver-Burk plot analysis.

Data set [4] deals with T2, Histone-lysine N-methyltransferase EHMT2. The data set is described as follows: Inhibition of recombinant human G9a using biotinylated-Histone H3 peptide (1 to 21 residues) after 30 mins in presence of SAM by AlphaLISA assay.
In data set [5] the target is Protein arginine N-methyltransferase 1 (Homo sapiens) (UniProt Q99873). The data set is described as follows: Inhibition of recombinant human PRMT1 at 10 to 25 uM using biotinylated-Histone H4 peptide (1 to 21 residues) as substrate preincubated for 30 mins followed by substrate addition and measured after 60 mins in presence of SAM by AlphaLISA assay relative to control. A digest of the protocol: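 Biotinylated H4(1–21) peptide plus SAM then added for 60 min: PRMT1 0.9 nM, peptide 100 nM, SAM 2 μM; PRMT3 23 nM, peptide 50 nM, SAM 10 μM. Anti-H4R3me AlphaLISA; 10 and 25 μM; three experiments, mean ± SD.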

Data set [6] deals with T1, Histone-lysine N-methyltransferase EHMT2 (Homo sapiens). The data set is described as follows: Inhibition of recombinant human G9a at 10 uM using biotinylated-Histone H3 peptide (1 to 21 residues) after 30 mins by AlphaLISA assay relative to control. Put shortly: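 G9a AlphaLISA at fixed 10 or 25 μM compound: human recombinant G9a 1 nM, 30 min preincubation, then biotinylated H3(1–21) 100 nM plus SAM 15 μM for 30 min at room temperature, pH 8.8 Tris buffer with 0.01% Tween-20; anti-H3K9me2 acceptor and streptavidin donor beads; percent of DMSO control.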
(In general: Bead proximity is the source of the signal in Alpha formats.)

The source made the active and inactive calls. The calls are words filed in the database; no cut-off is given here.

Sequence of Protein arginine N-methyltransferase 1 (Homo sapiens) (Q99873 whole entry, looked up, the tested form may be a part): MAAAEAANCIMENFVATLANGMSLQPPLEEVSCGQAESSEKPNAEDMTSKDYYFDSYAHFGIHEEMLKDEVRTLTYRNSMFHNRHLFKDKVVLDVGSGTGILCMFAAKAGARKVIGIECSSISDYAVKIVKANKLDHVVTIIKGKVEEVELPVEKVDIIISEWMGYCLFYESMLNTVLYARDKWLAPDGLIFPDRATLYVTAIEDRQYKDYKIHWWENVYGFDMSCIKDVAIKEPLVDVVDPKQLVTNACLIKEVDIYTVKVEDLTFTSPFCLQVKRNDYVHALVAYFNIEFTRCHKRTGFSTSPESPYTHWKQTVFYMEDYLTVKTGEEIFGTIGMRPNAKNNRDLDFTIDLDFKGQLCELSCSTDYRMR

By Ki is commonly meant the dissociation constant of the complex between target and ligand, obtained from inhibition or displacement. The IC50 is the point on the concentration scale where inhibition reaches its midpoint. One may read the inhibition as the relative decrease from the control value, in per cent. As for `COc1cc2c(cc1OCCCN1CCCC1)N=C(C1CCCCC1)CN=C2NC1CCN(C(C)C)CC1`, the Activity entry with MDA-MB-231 is reported as “Non-Toxic”. In data set [1], this compound yielded a Kdiss of 0.0351. Moreover, the Stability entry in data set [2] is “Stable”. Moreover, the Ki in data set [3] turned out to be 13.8 nM. Moreover, the concentration for half-maximal inhibition (IC50) in data set [4] was determined as 23 nM. In addition, in data set [5], the inhibition entry is “inactive”. The inhibition in data set [6] was found to be 97%.
